Among the data in ChEMBL document CHEMBL4513216, “Probing the Open Global Health Chemical Diversity Library for Multistage-Active Starting Points for Next-Generation Antimalarials” (ACS Infect Dis, 2020) are cytotoxicity values, retold here.

This series can be described thus: Toxicity liver stage against HepG2, at 10uM. Also noted: test concentration 10 uM, cell line HepG2-A16-CD81EGFP. The conditions noted are these: human, HepG2-A16-CD81EGFP cells; read-out: INHIBITION
Type of series: cell-based. Put shortly:
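Uninfected HepG2-A16-CD81EGFP cells, 3 × 10^3 per well, 1536-well, plated on prespotted compound at 10 μM final, parasite-free screening media added to match infected plates; puromycin 10 μM positive, DMSO 0.5% negative; run in parallel with 48 h PbLuc assay at 37 °C, 5% CO2; viability by CellTiter-Glo luminescence, normalized to controls.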
Take `COCC(=O)N1CCN(c2cc(C)nc(C3CCCN3C(C)=O)c2)CC1` (stereo not given): the cytotoxicity at 10 µM came to 1.86%. Consider `CCn1ccc(-c2cc(NCCCOc3ccccc3C)nc(C)n2)n1`, for which the cytotoxicity at 10 µM was -5.28%. The value for `Cn1ncc2c1CCCN(C(=O)C1CC1)C2` was -8.27%. The value for `Cc1ccc(Br)cc1NC(=O)NC1CCC2(C1)OCCO2` (stereo not given) was 15.6%; that for `Cc1ccc(CN2CC[C@@H](NC(=O)c3cccnc3)[C@H](O)C2)o1` was 2.52%. For the compound `O=c1ccc2c(n1CC1CC1)CCN(c1ncccn1)CC2`, the cytotoxicity at 10 µM is 7.17%. The value for `CCn1ncc2c1CN(CCc1cccc(Cl)c1)CC2COC` (stereo not given) was -98.4%; that for `Cn1ccc2cc(CC3COCCN(C(=O)c4cccnc4)C3)ccc21` (stereo not given) was 7.24%; that for `Cc1ccc(C)c(CSc2nnc(C(N)Cc3ccccc3)o2)c1` (stereo not given) was -0.431%. Consider `CC(CC(=O)NS(C)(=O)=O)C1CCCCC1` (stereo not given), for which the cytotoxicity at 10 µM is -13.5%. `Cn1ccc2c(C(=O)N3CCN(C(=O)C4CCCC4)CC3)cccc21`: the cytotoxicity at 10 µM is -0.53%. Turning to `CN(C)c1ccc(C(=O)N2CCN(c3cnccn3)CC2)cn1`, the cytotoxicity at 10 µM was -4.98%. Regarding `Cc1nc(-c2ccc(Cl)s2)sc1C(=O)NCCCC(N)=O`, the cytotoxicity at 10 µM was -5.6%.

Consider `CC(C)(O)CCc1ccc(C(=O)NCC2CCCOC2)cc1` (stereo not given), for which the cytotoxicity at 10 µM was determined as 0.445%.

In the case of `CC(NCc1ccsc1)c1ccc(OCc2nccn2C)cc1` (stereo not given), the cytotoxicity at 10 µM was -6.37%. For the compound `CC(C)(C)CC(=O)N1CC[C@H]2NC(=O)N(Cc3ccccc3)C(=O)[C@H]21`, the cytotoxicity at 10 µM is -0.171%. The value for `CCC(O)CN1CCN(C(=O)c2cccn2Cc2ccccc2)CC1` (stereo not given) was -8.03%; that for `COc1cccc(C(=O)NS(=O)(=O)c2cccc(C#N)c2)c1OC` was -8.06%. With `Cc1ccc(F)cc1S(=O)(=O)NCc1[nH]ncc1Br` the figure was 10.3%. The value for `O=S1(=O)c2cnccc2OC(COc2ccccc2)CN1CC1CC1` (stereo not given) was -1.16%. As for `Cn1ncc2ccc(C3CCCN(Cc4cccs4)C3)nc21` (stereo not given), the cytotoxicity at 10 µM was 1.88%. With `Cc1oc(-c2ccoc2)nc1CN1CCCCC1CCn1cccn1` (stereo not given) the figure was -3.65%; with `CNC(=O)CSc1cnn(CC(=O)Nc2cccc(Cl)c2C)c(=O)c1Cl`, -17.6%. The value for `COCc1ccc(C(=O)N2CCCN(c3ccc(F)cc3)CC2)s1` was -8.92%; that for `CCOCc1cnc2n1CCN(Cc1cccs1)C2C` (stereo not given) was 11.3%. Take `Cn1cc(CCNC(=O)C2(c3cccc(Cl)c3)CC2)cn1`: the cytotoxicity at 10 µM was found to be 0.33%. On to `C1=C(c2c[nH]c3ncccc23)CCN(Cc2nnc(C3CC3)o2)C1`, for which the cytotoxicity at 10 µM worked out at 30.7%. The value for `O=C(CCc1cccs1)NCC1CCCN1c1cccnn1` (stereo not given) was -1.9%.

In the case of `CC(NC(=O)CCc1cccs1)c1nnc2n1CCC2` (stereo not given), the cytotoxicity at 10 µM was -4.22%. Turning to `O=C1NCC2(CCCN(C(=O)c3c[nH]nc3-c3cccs3)C2)O1` (stereo not given), the cytotoxicity at 10 µM was determined as 8.32%.

In the case of `Cc1sc2nc(CCN)nc(N3CCS(=O)(=O)CC3)c2c1C`, the cytotoxicity at 10 µM was -44.1%. Consider `Cn1cccc1C(=O)N1CC[C@@H]2[C@@H]1CC(=O)N2CCN1CCOCC1`, for which the cytotoxicity at 10 µM was -7.41%. The value for `c1ccc(NCc2cccc(OCCN3CCOCC3)c2)nc1` was 0.174%; that for `COCCN(C(=O)c1nc(-c2ccco2)sc1C)C1CC1` was -8.96%. With `CCOc1ccc(C(C)NC(=O)N2CCC(C(N)=O)CC2)cc1OC` (stereo not given) the figure was -4.56%; with `CCN1CCOC(CNCc2ccccc2OCc2ccccn2)C1` (stereo not given), -10.1%. The value for `CCCc1nc(C(=O)N2CCn3nc(C(=O)OC)cc3C2)cs1` was 8.87%; that for `CC(C)Nc1ncnc2c1CCNCC2` was -1.43%. Take `CCc1ccc(NC(=O)N2Cc3c(CN(C)C)nn(C)c3C2)cc1`: the cytotoxicity at 10 µM worked out at 5.62%. For `O=C(CC1CCc2ccccc21)N1CCC(O)(Cn2ccnc2)CC1` (stereo not given), the cytotoxicity at 10 µM came to 5.01%.
